Data published in paper PMC8245912 (Acta Pharmaceutica Sinica. B, 2020).
Where two headings read alike, the source gives them in different places. Peptide text beside a SMILES is read from it. * marks the point of attachment. Cbz = O=C(OCc1ccccc1)*

Tests used:
[1] = test system: HCT116 (colon cancer) cells; assay: CCK-8 antiproliferative assay, HCT116; format: cell-based; conditions: Homo sapiens, HCT-116, read-out: IC50 HCT116
[2] = test system: MCF-7 (breast cancer) cells; assay: CCK-8 antiproliferative assay, MCF-7; format: cell-based; conditions: Homo sapiens, MCF7, read-out: IC50 MCF-7
A549 (lung cancer) cells = assay: CCK-8 antiproliferative assay, A549; format: cell-based; conditions: Homo sapiens
MDM2‒P53 = MDM2‒P53 (Homo sapiens, UniProt Q00987); assay: fluorescence polarization; format: binding; conditions: for Ki: MDM2‒P53 Ki, FP binding assay, Table 1
[3] = test system: HepG2 (liver cancer) cells; assay: CCK-8 antiproliferative assay, HepG2; format: cell-based; conditions: Homo sapiens, HepG2, read-out: IC50 HepG2
MDM2 = MDM2 (Homo sapiens, UniProt Q00987); assay: Western blotting of MDM2 degradation in A549 cells; format: cell-based; conditions: for MDM2 degradation (result in words): Western blotting, Fig. 2B
P53 = assay: Western blotting of P53 expression in A549 cells; format: cell-based, human
A549 cells = assay: apoptosis assay, flow cytometry with Annexin V/PI double staining; format: cell-based, human; conditions: for apoptosis: 5.0 μmol/L, 24 h treatment
HCT116 (P53+) cells = assay: CCK-8 assay, P53-wild HCT116; format: cell-based; conditions: Homo sapiens, HCT-116, read-out: IC50 HCT116 (P53+)
HCT116 (P53‒) cells = assay: CCK-8 assay, P53-deleted HCT116; format: cell-based; conditions: Homo sapiens, HCT-116, read-out: IC50 HCT116 (P53‒)
Caco-2 cells = format: in vitro ADME
A549 xenograft = assay: in vivo A549 xenograft assay; set-up: species or system mouse; conditions: A549 xenograft nude mice, intraperitoneal 20 mg/kg twice-daily, 21 days
Procedure, shortened: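 Female BALB/c nude mice (6–7 weeks, 18–20 g) received 5.0 × 10^6 A549 cells subcutaneously in the flank. At mean tumour volume 100 mm3 they were randomised, 5 per group. Intraperitoneal dosing ran twice daily for 21 days; vehicle was normal saline. Calipers measured tumours every three days: V = A×B²/2, TGI = (1 − Vtreat/Vcontrol) × 100. Analysis used mean ± SEM and one-way ANOVA.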

[4] = A549, 72 h, read-out: IC50 A549

Compound	IC50 [1] [µM]	IC50 [2] [µM]	IC50 (A549 (lung cancer) cells; [4]) [µM]	Ki (MDM2‒P53) [µM]	IC50 [3] [µM]	MDM2 degradation (result in words) (MDM2)	further results
CCOc1cc(C(C)(C)C)ccc1C1=N[C@@H](c2ccc(Cl)cc2)[C@@H](c2ccc(Cl)cc2)N1C(=O)N1CCN(C(=O)CCCCCC(=O)N2CCN(C(=O)N3C(c4ccc(C(C)(C)C)cc4OCC)=N[C@@H](c4ccc(Cl)cc4)[C@H]3c3ccc(Cl)cc3)CC2)CC1 (relative stereo) [Compound 10a, 1,7-Bis(4-(2-(4-(tert-butyl)-2-ethoxyphenyl)-cis-4,5-bis(4-chlorophenyl)-4,5-dihydro-1H-imidazole-1-carbonyl)piperazin-1-yl) heptane-1,7-dione]	2.5 ± 1	2.1	2.1 ± 0.1	0.65 ± 0.17	1.5 ± 0.05	no degradation	
CCOc1cc(C(C)(C)C)ccc1C1=N[C@@H](c2ccc(Cl)cc2)[C@@H](c2ccc(Cl)cc2)N1C(=O)N1CCN(C(=O)CCCCCCCC(=O)N2CCN(C(=O)N3C(c4ccc(C(C)(C)C)cc4OCC)=N[C@@H](c4ccc(Cl)cc4)[C@H]3c3ccc(Cl)cc3)CC2)CC1 (relative stereo) [Compound 10b, 1,9-Bis(4-(2-(4-(tert-butyl)-2-ethoxyphenyl)-cis-4,5-bis(4-chlorophenyl)-4,5-dihydro-1H-imidazole-1-carbonyl)piperazin-1-yl) nonane-1,9-dione]	5.7 ± 1.3	6.3 ± 1.1	6.3 ± 1.2	1.6 ± 0.96	3.8		
CCOc1cc(C(C)(C)C)ccc1C1=N[C@@H](c2ccc(Cl)cc2)[C@@H](c2ccc(Cl)cc2)N1C(=O)N1CCN(C(=O)COCCOCC(=O)N2CCN(C(=O)N3C(c4ccc(C(C)(C)C)cc4OCC)=N[C@@H](c4ccc(Cl)cc4)[C@H]3c3ccc(Cl)cc3)CC2)CC1 (relative stereo) [Compound 10e, 2,2′-(Ethane-1,2-diylbis(oxy)) bis(1-(4-(2-(4-(tert-butyl)-2-ethoxyphenyl)-cis-4,5-bis(4-chlorophenyl)-4,5-dihydro-1H-imidazole-1-carbonyl)piperazin-1-yl)ethan-1-one)]	3.9 ± 0.7	7.4 ± 0.51	6.6 ± 1	1.5 ± 0.82	4.6 ± 0.8		
CCOc1cc(C(C)(C)C)ccc1C1=N[C@@H](c2ccc(Cl)cc2)[C@@H](c2ccc(Cl)cc2)N1C(=O)N1CCN(C(=O)COCCOCCOCC(=O)N2CCN(C(=O)N3C(c4ccc(C(C)(C)C)cc4OCC)=N[C@@H](c4ccc(Cl)cc4)[C@H]3c3ccc(Cl)cc3)CC2)CC1 (relative stereo) [Compound 10f, 2,2′-((Oxybis(ethane-2,1-diyl))bis(oxy))bis(1-(4-(2-(4-(tert-butyl)-2-ethoxyphenyl)-cis-4,5-bis(4-chlorophenyl)-4,5-dihydro-1H-imidazole-1-carbonyl)piperazin-1-yl)ethan-1-one)]	1.3 ± 0.1	4.7 ± 0.81	1.3	0.22 ± 0.07	1.2 ± 0.2	dose-dependently induced MDM2 protein cleavage	P53 protein expression (result in words) (P53): increased the P53 protein expression
COc1ccc(C2=N[C@@H](c3ccc(Cl)cc3)[C@@H](c3ccc(Cl)cc3)N2C(=O)N2CCNC(=O)C2)c(OC(C)C)c1 [Compound 1, Nutlin-3, reference compound]	5 ± 0.9	9.7 ± 1	7.9 ± 1.3		8.9 ± 1	did not induce the degradation of MDM2	apoptosis (A549 cells; A549 cells): 10.94%; IC50 (A549 (lung cancer) cells; A549, read-out: IC50 A549): 9.9 ± 1.3 µM; IC50 (HCT116 (P53‒) cells): 19 ± 0.91 µM; tumor growth inhibition (TGI) (A549 xenograft): 47.8%
CC(C)C[C@@H](C=O)NC(=O)[C@H](CC(C)C)NC(=O)[C@H](CC(C)C)NC(=O)OCc1ccccc1 [MG132, reference compound] (Cbz-Leu-Leu-Leu-aldehyde)							toxic effect on A549 cells (result in words) (A549 cells; 0.2 μmol/L, incubation for 24 h): no toxic effect

Second part, led by results:

IC50 [1] [µM]	IC50 [2] [µM]	IC50 (A549 (lung cancer) cells; [4]) [µM]	Ki (MDM2‒P53) [µM]	IC50 [3] [µM]	Compound	MDM2 degradation (result in words) (MDM2)	further results
1.9 ± 0.11	2.9 ± 0.6	1 ± 0.1		3.3 ± 0.31	CCOc1cc(C(C)(C)C)ccc1C1=N[C@@H](c2ccc(Cl)cc2)[C@@H](c2ccc(Cl)cc2)N1C(=O)N1CCN(CC(=O)NCCOCCOCCOCCNC(=O)CN2CCN(C(=O)N3C(c4ccc(C(C)(C)C)cc4OCC)=N[C@@H](c4ccc(Cl)cc4)[C@H]3c3ccc(Cl)cc3)CC2=O)C(=O)C1 (relative stereo) [Compound 11a, N,N′-(((Oxybis(ethane-2,1-diyl))bis(oxy))bis(ethane-2,1-diyl))bis(2-(4-(2-(4-(tert-butyl)-2-ethoxyphenyl)-cis-4,5-bis(4-chlorophenyl)-4,5-dihydro-1H-imidazole-1-carbonyl)-2-oxopiperazin-1-yl)acetamide)]	dose-dependently induced MDM2 protein cleavage	apoptosis in combination with MG132 (A549 cells; A549 cells, 5.0 μmol/L compound + MG132 0.2 μmol/L): 15.81%; apoptosis (A549 cells; A549 cells): 23.49%; IC50 (A549 (lung cancer) cells; A549, read-out: IC50 A549): 1.4 ± 0.31 µM; IC50 (HCT116 (P53+) cells): 1.9 ± 0.67 µM; fold more potent MDM2‒P53 competitive binding than positive control 1 (MDM2‒P53; ratio of Ki vs compound 1): ~1.5 fold; IC50 (HCT116 (P53‒) cells): > 50 µM; cellular permeability (result in words) (Caco-2 cells): low permeability; P53 protein expression (result in words) (P53): increased the P53 protein expression; MDM2 degradation (MDM2; 2 μmol/L, 24 h): > 95%; MDM2 degradation rescue by proteasome inhibitor MG132 (result in words) (MDM2; Fig. 4F): MG132 blocked the MDM2 degradation; time at which depletion of MDM2 was observed (MDM2; time course degradation, Fig. 4D): ≤ 2 h
3.9 ± 1.6	4.9 ± 0.2	6.6 ± 1	1.8 ± 0.94	7.3 ± 0.52	CCOc1cc(C(C)(C)C)ccc1C1=N[C@@H](c2ccc(Cl)cc2)[C@@H](c2ccc(Cl)cc2)N1C(=O)N1CCN(CC(=O)NCCOCCOCCNC(=O)CN2CCN(C(=O)N3C(c4ccc(C(C)(C)C)cc4OCC)=N[C@@H](c4ccc(Cl)cc4)[C@H]3c3ccc(Cl)cc3)CC2=O)C(=O)C1 (relative stereo) [Compound 11b, N,N′-((Ethane-1,2-diylbis(oxy))bis(ethane-2,1-diyl))bis(2-(4-(2-(4-(tert-butyl)-2-ethoxyphenyl)-cis-4,5-bis(4-chlorophenyl)-4,5-dihydro-1H-imidazole-1-carbonyl)-2-oxopiperazin-1-yl)acetamide)]		
7.4 ± 2.1	14 ± 3.7	9.3 ± 1.7	12 ± 1.9	12 ± 3.7	CCOc1cc(C(C)(C)C)ccc1C1=N[C@@H](c2ccc(Cl)cc2)[C@@H](c2ccc(Cl)cc2)N1C(=O)N1CCN(CC(=O)NCCOCCNC(=O)CN2CCN(C(=O)N3C(c4ccc(C(C)(C)C)cc4OCC)=N[C@@H](c4ccc(Cl)cc4)[C@H]3c3ccc(Cl)cc3)CC2=O)C(=O)C1 (relative stereo) [Compound 11c, N,N′-(Oxybis(ethane-2,1-diyl))bis(2-(4-(2-(4-(tert-butyl)-2-ethoxyphenyl)-cis-4,5-bis(4-chlorophenyl)-4,5-dihydro-1H-imidazole-1-carbonyl)-2-oxopiperazin-1-yl)acetamide)]		
